This is an account of results in publication PMC7689742 (Clinical Pharmacology and Therapeutics, 2020).

A short description of data set [1]: Determination of the binding constant. Conditions: for k complex / k complex (M^−1): 1:1 complex with HP‐β‐CD, source Internal data. It counts as physicochemical.
For data set [2] the following is noted: 1:1 complex with HP‐β‐CD; cited from earlier work.
The next data set is described as follows: GastroPlus human model. Conditions: for clearance: both, human, plasma, oral.
Data set [3] can be described thus: Determination of the binding constant. It is filed as physicochemical. Conditions: aqueous, 48 hours, ambient. The method, boiled down: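 Excess test compound was added to sealed glass vials of aqueous α-cyclodextrin or HP-β-CD at several concentrations. Vials were shaken 48 h at ambient conditions to equilibrate, then centrifuge-filtered to remove solids. Dissolved compound was quantified by HPLC with diode array detection. k_complex = [complex]/([intrinsic solubility]·[free cyclodextrin]).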

Data set [4] in a line: Physiochemical properties used for fenebrutinib.
For another data set, the system named is MDCK cell monolayer. In words: Permeability across an MDCK cell monolayer. It is filed as in vitro ADME, canine. Conditions: HP‐β‐CD:fenebrutinib molar ratio 1.56 (266 mg HP‐β‐CD). A digest of the protocol: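 MDCK cells with canine Mdr1 knocked out by CRISPR-Cas9 were grown 5 days on 1 µm pore polyester inserts. Monolayers were equilibrated 20 min at 37°C in HBSS with 10 mM Hepes, pH 7.4. Donor held 20 µM test compound, 50 µM lucifer yellow and 0–20% w/v HP-β-CD. Apical-to-basolateral receivers were sampled at 30, 60 and 90 min. Quantitation was by LC-MS/MS; Papp = (dQ/dt)/(A·C0).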

Data set [5] in a line: Itraconazole clinical DDI study, fenebrutinib PK in healthy subjects. It counts as in vivo, human. A digest of the protocol: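 Single oral 100 mg test-compound dose on Day 1; after a 3-day washout, inhibitor 200 mg oral solution once daily Days 4–9, with co-dosed 100 mg test compound Day 10 and one more inhibitor dose Day 11. Overnight fast, 240 mL water, food withheld 4 h post-dose. Plasma sampled predose to 48 h on Days 1 and 10. Mixed-model least-squares means, 90% CI of difference.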

The nature of data set [6]: Pharmacokinetic study in pentagastrin‐pretreated dogs with or without HP‐β‐CD. It counts as in vivo, dog. Conditions: for AUC 0‐∞ / Fenebrutinib recovered in feces / Cmax / Tmax: 100 mg tablets; for Cmax / Tmax: male, beagle, dog, plasma, po, 100 mg. The method, boiled down:
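Fasted male beagles got intramuscular pentagastrin at 6 µg/kg about 30 min before dosing. They then had oral gavage of pH 2 water (control) or HP-β-CD in pH 2 water (0.8, 2 or 8 g total), each plus water to 250 mL, followed by two 50 mg tablets (n = 4/group). Plasma was sampled 5 min–24 h and assayed by LC-MS/MS (LLOQ 1.02 ng/mL). Cumulative fecal recovery was measured. Groups were compared by one-way ANOVA with Bonferroni's test.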

Where [7] appears, read: dog model, from intravenous PK data.
Where [8] appears, read: two‐compartment model fit to control group.
Where [9] appears, read: both, human, plasma, po, 100 mg.

The structures appear in SMILES notation. ≈ marks a conversion by molar mass, not a printed value. Where “and” joins values, the source holds several entries; their conditions need not be identical. Identical values can stand only once. Like-named read-outs stand apart in the source and are kept apart here.

Broadly, the solubility is the concentration that dissolves in the medium under given conditions. High values mean much dissolved substance, low ones little dissolved substance. The term Cmax denotes the maximum level reached in the sampled fluid or tissue. The term Tmax denotes the time from dosing to the highest level. By half-life is commonly meant the time needed for the level to fall by half in the phase considered. Read a high half-life as slow loss.

Consider `Nc1ccc(S(=O)(=O)Nc2nccs2)cc1` [Sulfathiazole], for which the “k complex” value in [1] was found to be 450 M⁻¹.
Regarding `C[C@]12CCC(=O)C=C1CC[C@@H]1[C@@H]2[C@@H](O)C[C@@]2(C)[C@H]1CC[C@]2(O)C(=O)CO` [Hydrocortisone], in data set [2], the “k complex (M^−1)” value is reported as 1,900 M^−1.
For the compound `CC(=O)Nc1nnc(S(N)(=O)=O)s1` [Acetazolamide], the “k complex” value in data set [2] was 85 M⁻¹.
For `C[C@]12C=CC(=O)C=C1CC[C@@H]1[C@@H]2[C@@H](O)C[C@@]2(C)[C@H]1CC[C@]2(O)C(=O)CO` [Prednisolone], in data set [2], the “k complex” value is 958 M⁻¹.
For `CN1C(=O)CN=C(c2ccccc2)c2cc(Cl)ccc21` [Diazepam], the “k complex” value in data set [2] is 184 M⁻¹.
For the compound `O=C(O)c1cc(-c2ccc(F)cc2F)ccc1O` [Diflunisal], the “k complex (M^−1)” value in data set [1] is reported as 1,600 M^−1.
As to `CCn1cc(C(=O)O)c(=O)c2cc(F)c(N3CCNCC3)cc21` [Norfloxacin], the “k complex” value in data set [1] came to 5 M⁻¹.
As to `Cc1ccc(-c2cc(C(F)(F)F)nn2-c2ccc(S(N)(=O)=O)cc2)cc1` [Celecoxib], the “k complex (M^−1)” value in data set [1] was 3,000 M^−1.
As for `Cc1nnc2n1-c1ccc(Cl)cc1C(c1ccccc1Cl)=NC2` [Triazolam], the “k complex” value in data set [2] is 200 M⁻¹.
Regarding `CN1C(=O)CN=C(c2ccccc2F)c2cc([N+](=O)[O-])ccc21` [Flunitrazepam], in [2], the “k complex (M^−1)” value is 1,100 M^−1.
Take `CC/C(=C(/CC)c1ccc(O)cc1)c1ccc(O)cc1` [Diethylstilbestrol]: in data set [2], the “k complex (M^−1)” value is 59,200 M^−1.
`C[C@H]1CN(C2COC2)CCN1c1ccc(Nc2cc(-c3ccnc(N4CCn5c(cc6c5CC(C)(C)C6)C4=O)c3CO)cn(C)c2=O)nc1` [Fenebrutinib]: the “transfer rate constant from the central to peripheral compartment” value came out at 0.08 h⁻¹ in “GastroPlus dog model” (setting [7]) and 0.5 h⁻¹ in the data set “GastroPlus human model” (setting [8]). Besides, the “transfer rate constant from the peripheral to central compartment” value in “GastroPlus dog model” (setting [7]) is 0.2 h⁻¹; in “GastroPlus human model” (setting [8]), 0.19 h⁻¹. Besides, the clearance in the data set “GastroPlus dog model” (dog, plasma, iv) was 6 mL/min/kg; in “GastroPlus human model”, 19.2 mL/min/kg; in “GastroPlus human model” (100 mg), 35 mL/min/kg. Further, the “reduction of systemic clearance in the presence of itraconazole” value in the data set “GastroPlus human model” (residual method on elimination phases) was “approximately 45%”. Besides, in [3], the “k complex with α‐CD” value is 4,000 M^−1. The “particle size distribution median diameter (D50)” value in data set [4] came to 12 µm. The solubility worked out at 36000 µg/mL (≈ 54200 µM) in data set [4] (pH 2.3); 9 µg/mL (≈ 13.5 µM) in data set [4] (pH 6.5, fassif); 0.1 µg/mL (≈ 0.15 µM) in data set [4] (pH 7.8, aqueous buffer). Further, the “reduction in P app” value with MDCK cell monolayer is listed as around 2 fold. Moreover, the “k complex (M^−1)” value in [1] is 200,000 M^−1. Besides, in data set [1] (aqueous, 48 hours, ambient), the “k complex with HP‐β‐CD” value is 2 × 10^5 M^−1 and ~ 2 × 10^5 M^−1. Also, the “AUC0–24h” value was found to be 1.11 ± 0.359 µg/h/mL in [5] (100 mg fenebrutinib oral alone, healthy subjects) and 2.45 ± 0.588 µg/h/mL in data set [5] (100 mg fenebrutinib with 200 mg itraconazole oral solution (steady state)). Besides, the Cmax in data set [5] (setting [9]) was determined as 221 ± 82.5 ng/mL; in data set [6] (HP‐β‐CD 0 g), 3940 ± 225 ng/mL; in [6] (HP‐β‐CD 0.8 g), 2090 ± 243 ng/mL; in data set [6] (HP‐β‐CD 2 g) it was 1110 ± 142 ng/mL; in data set [6] (HP‐β‐CD 8 g), 447 ± 204 ng/mL. The Tmax in data set [5] (setting [9]) worked out at 1.56 ± 0.629 h; in [6] (HP‐β‐CD 0 g), 0.875 ± 0.25 h; in data set [6] (HP‐β‐CD 0.8 g), 1.38 ± 1.11 h; in [6] (HP‐β‐CD 2 g), 2 ± 1.15 h; in data set [6] (HP‐β‐CD 8 g), 3 h. Further, the half-life in [5] (setting [9]) is 8.26 ± 2.33 h. Also, the “AUC 0‐∞” value in data set [6] (HP‐β‐CD 0 g) amounted to 28.9 ± 6.98 µg/h/mL; in data set [6] (HP‐β‐CD 0.8 g), 17.4 ± 6.92 µg/h/mL; in data set [6] (HP‐β‐CD 2 g), 8.38 ± 1.94 µg/h/mL; in data set [6] (HP‐β‐CD 8 g), 4.46 ± 2.07 µg/h/mL. Also, the “Fenebrutinib recovered in feces” value is 3.48 ± 0.681 mg in data set [6] (HP‐β‐CD 0 g), 11.2 ± 2.39 mg in data set [6] (HP‐β‐CD 0.8 g), 15.6 ± 8.99 mg in [6] (HP‐β‐CD 2 g) and 22.7 ± 7.76 mg in data set [6] (HP‐β‐CD 8 g). Besides, the “increase of recovery in feces vs control” value in data set [6] (HP‐β‐CD 0.8 g) is around 3 fold; in data set [6] (HP‐β‐CD 2 g), around 4.5 fold; in [6] (HP‐β‐CD 8 g) it was “about 6.5 fold”. In addition, the “AUC decrease vs control” value was around 3.5 fold in [6] (HP‐β‐CD 2 g) and “about 7 fold” in data set [6] (HP‐β‐CD 8 g). In addition, the “Cmax decrease vs control” value in data set [6] (HP‐β‐CD 2 g) is around 3.5 fold.
Regarding `COc1ccc2cc([C@H](C)C(=O)O)ccc2c1` [Naproxen], the “k complex” value in data set [2] was 780 M⁻¹.
Consider `Clc1ccc(COC(Cn2ccnc2)c2ccc(Cl)cc2Cl)c(Cl)c1` (stereo not drawn) [Miconazole], for which the “k complex” value in [2] was 260 M⁻¹.
With `C[C@]12CC[C@@H]3c4ccc(O)cc4CC[C@H]3[C@@H]1CC[C@@H]2O` [Estradiol], the “k complex (M^−1)” value in data set [2] is 38,600 M^−1.
Consider `C[C@H]1O[C@@H](O[C@H]2[C@@H](O)C[C@H](O[C@H]3[C@@H](O)C[C@H](O[C@H]4CC[C@@]5(C)[C@H](CC[C@@H]6[C@@H]5C[C@@H](O)[C@]5(C)[C@@H](C7=CC(=O)OC7)CC[C@]65O)C4)O[C@@H]3C)O[C@@H]2C)C[C@H](O)[C@@H]1O` [Digoxin], for which the “k complex (M^−1)” value in data set [2] was 6,800 M^−1.
For the compound `CS(=O)(=O)c1ccc(C2=C(c3ccccc3)C(=O)OC2)cc1` [Rofecoxib], the “k complex” value in data set [1] was 190 M⁻¹.
`Cc1nnc2n1-c1ccc(Cl)cc1C(c1ccccc1)=NC2` [Alprazolam]: in [2], the “k complex” value is 250 M⁻¹.
For `Clc1ccc(COC(Cn2ccnc2)c2ccc(Cl)cc2Cl)cc1` (stereo not drawn) [Econazole], the “k complex” value in data set [2] was 180 M⁻¹.
Take `Cc1cc(NS(=O)(=O)c2ccc(N)cc2)no1` [Sulfamethoxazole]: the “k complex” value in data set [2] was 360 M⁻¹.
Regarding `CC[C@@]1(O)C(=O)OCc2c1cc1n(c2=O)Cc2cc3ccccc3nc2-1` [Camptothecin], the “k complex” value in data set [2] is 184 M⁻¹.
